From ChEMBL document CHEMBL3861956, “Lignans from the Australian Endemic Plant Austrobaileya scandens” (J Nat Prod, 2016) come the findings set out here.

Assay [1] in a line: Antiproliferative activity against human PC3 cells at 10 uM after 72 hrs by Alamar Blue assay relative to control. The note with it: PC-3, 72 h. Background: Resazurin is reduced to fluorescent resorufin, in cell work by metabolically active cells.
The nature of assay [2]: Antiproliferative activity against human PC3 cells after 72 hrs by Alamar Blue assay. The note with it: PC-3, 72 h.
The subject of assay [3] is PC-3. The experiment in a line: Induction of apoptosis in human PC3 cells assessed as increase in cell area after 72 hrs by Hoechst 33342/mitotracker deep red/cellmask plasma membrane probe-based fluorescence microscopy. It counts as functional. In outline:
(§1)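 PC3 cells seeded at 2000/well onto compound, grown 72 h at 37 °C, 5% CO2. Stained 30 min at 37 °C with Hoechst 33342 (1/1000), 1 μM MitoTracker Deep Red and CellMask plasma membrane (1/1000), then PBS wash. Automated wide-field imaging at 20×, 25 fields/well. Nuclei segmented by Hoechst, cytoplasm by CellMask, border cells excluded. Results normalized to DMSO; at least two experiments.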

Assay [4] deals with PC-3. The experiment in a line: Induction of apoptosis in human PC3 cells assessed as appearance of aggregated mitochondrial texture after 72 hrs by Hoechst 33342/mitotracker deep red/cellmask plasma membrane probe-based fluorescence microscopy. The class given is functional, cell-based. In outline: as §1
Assay [5] relates to PC-3. The experiment in a line: Induction of apoptosis in human PC3 cells assessed as chromatin condensation after 72 hrs by Hoechst 33342/mitotracker deep red/cellmask plasma membrane probe-based fluorescence microscopy. It counts as functional, cell-based. In outline:
as §1

The subject of assay [6] is PC-3. The experiment in a line: Induction of apoptosis in human PC3 cells assessed as increase in nuclear intensity after 72 hrs by Hoechst 33342/mitotracker deep red/cellmask plasma membrane probe-based fluorescence microscopy. It counts as functional, cell-based. In outline: as §1
The test system of assay [7] is PC-3. The experiment in a line: Induction of apoptosis in human PC3 cells assessed as increase in mitochondrial intensity after 72 hrs by Hoechst 33342/mitotracker deep red/cellmask plasma membrane probe-based fluorescence microscopy. It counts as functional, cell-based. Summed up: as §1
Assay [8] concerns PC-3. The experiment in a line: Induction of apoptosis in human PC3 cells assessed as increase in mitochondrial area after 72 hrs by Hoechst 33342/mitotracker deep red/cellmask plasma membrane probe-based fluorescence microscopy. It counts as functional, cell-based. Summed up: as §1
In assay [9] the test system is PC-3. The experiment in a line: Induction of apoptosis in human PC3 cells assessed as appearance of rounded cells after 72 hrs by Hoechst 33342/mitotracker deep red/cellmask plasma membrane probe-based fluorescence microscopy. The class given is functional, cell-based. In outline: as §1
A short description of assay [10]: Cell cycle arrest in human PC3 cells assessed as accumulation at S phase at 0.3 uM after 24 hrs by propidium iodide staining-based flow cytometric method (reference value: 15.8 +/- 0.3%). It counts as functional. The note with it: PC-3. In outline:
(§2)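 PC3 cells exposed 24 h to 0 (DMSO only), 0.1, 0.3 or 1 μM. Cells collected, washed in ice-cold PBS, fixed in 70% EtOH at −20 °C for 16 h. Stained 20 min at room temperature with 0.1% Triton X-100, 0.2 mg RNaseA and 2 μL PI (1 mg/mL) in 1 mL, then flow cytometry. Phase distribution fitted by ModFit.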

Assay [11] in a line: Cell cycle arrest in human PC3 cells assessed as accumulation at S phase at 0.1 uM after 24 hrs by propidium iodide staining-based flow cytometric method (reference value: 15.8 +/- 0.3%). The note with it: PC-3. It counts as functional. In outline:
as §2
For orientation: In flow cytometry, cells or beads pass a laser one at a time.

A short description of assay [12]: Cell cycle arrest in human PC3 cells assessed as accumulation at G2/M phase at 0.1 uM after 24 hrs by propidium iodide staining-based flow cytometric method (reference value: 8.9 +/- 1.5%). It counts as functional. The note with it: PC-3. In outline: as §2
The nature of assay [13]: Cell cycle arrest in human PC3 cells assessed as accumulation at G2/M phase at 0.3 uM after 24 hrs by propidium iodide staining-based flow cytometric method (reference value: 8.9 +/- 1.5%). The note with it: PC-3. The class given is functional. In outline:
as §2

Assay [14] can be described thus: Cell cycle arrest in human PC3 cells assessed as accumulation at G2/M phase at 1 uM after 24 hrs by propidium iodide staining-based flow cytometric method (reference value: 8.9 +/- 1.5%). It counts as functional. The note with it: PC-3. Summed up:
as §2

The nature of assay [15]: Cell cycle arrest in human PC3 cells assessed as accumulation at G0/G1 phase at 0.3 uM after 24 hrs by propidium iodide staining-based flow cytometric method (reference value: 75.3 +/- 1.8%). The class given is functional. The note with it: PC-3. Summed up:
as §2

The nature of assay [16]: Cell cycle arrest in human PC3 cells assessed as accumulation at G0/G1 phase at 0.1 uM after 24 hrs by propidium iodide staining-based flow cytometric method (reference value: 75.3 +/- 1.8%). The class given is functional. The note with it: PC-3. Summed up:
as §2

Assay [17] can be described thus: Cell cycle arrest in human PC3 cells assessed as accumulation at S phase at 1 uM after 24 hrs by propidium iodide staining-based flow cytometric method (reference value: 15.8 +/- 0.3%). The class given is functional. The note with it: PC-3. Summed up:
as §2

Assay [18] concerns PC-3. The experiment in a line: Induction of apoptosis in human PC3 cells assessed as increase in cell size after 72 hrs by Hoechst 33342/mitotracker deep red/cellmask plasma membrane probe-based fluorescence microscopy. The class given is functional. In outline:
as §1

Assay [19] can be described thus: Cell cycle arrest in human PC3 cells assessed as accumulation at G0/G1 phase at 1 uM after 24 hrs by propidium iodide staining-based flow cytometric method (reference value: 75.3 +/- 1.8%). The class given is functional. The note with it: PC-3. In outline: as §2

Consider `C[C@H]1[C@H](C)C(=O)O[C@@H]1c1ccc2c(c1)OCO2`, for which the inhibition (as a rule, the share of the control response that was lost under treatment) at 10 µM in [1] was 15%.

On to `COc1cc([C@@H]2c3cc4c(cc3C[C@H]3COC(=O)[C@@H]32)OCO4)cc2c1OCO2` [AUSTROBAILIGNAN 1], for which, in assay [2], the IC50 – broadly, the concentration needed to halve the response being measured – stood at 50 nM. This lies in the double-digit nanomolar range.

In [2], `CC(=O)O[C@H]1C(=O)[C@@]2(C)[C@H]([C@H](OC(=O)c3ccccc3)[C@]3(O)C[C@H](OC(=O)[C@H](O)[C@@H](NC(=O)c4ccccc4)c4ccccc4)C(C)=C1C3(C)C)[C@]1(OC(C)=O)CO[C@@H]1C[C@@H]2O` [PACLITAXEL] returned an IC50 of 2 nM.

Molecule `C[C@H](Cc1ccc2c(c1)OCO2)[C@H](C)Cc1ccc2c(c1)OCO2` showed an inhibition at 10 µM in [1] of 27%.

On to `COc1cc(C(=O)O[C@@H](c2ccc3c(c2)OCO3)[C@H](C)C(C)=O)ccc1O`, for which the Activity result in the assay with PC-3 [3], with PC-3 [4], with PC-3 [5], in the assay on PC-3 [6], in the assay with PC-3 [7] and in the assay on PC-3 [8] was “Dose-dependent effect” in each case. Further, the Activity entry is “Dose-dependent effect” with PC-3 [9]; 32.2% in assay [10]; 27.5% in assay [11]; 9.9% in [12]; 4.4% in [13]; 3.8% in assay [14]. In addition, the Activity in [15] was 63.4%; in assay [16], 62.6%; in assay [17], 35.1%; in the assay on PC-3 [18], “Dose-dependent effect”; in [19], 61.1%. In assay [2], this molecule showed a concentration for half-maximal inhibition (IC50) of 1910 nM.

As to `COc1cc([C@@H]2O[C@H](c3ccc4c(c3)OCO4)[C@@H](C)[C@@H]2C)ccc1O`, 5110 nM corresponded to half-maximal inhibition in [2] (IC50).

In the case of `COc1cc([C@@H]2c3cc4c(cc3C[C@@H](C)[C@@H]2C)OCO4)cc2c1OCO2`, in assay [2], half-maximal inhibition (IC50) was put at 2060 nM. Compared with the last molecule, the IC50 is about 2.5-fold lower.

`COc1cc([C@@H]2c3cc4c(c(OC)c3C[C@H]3COC(=O)[C@@H]32)OCO4)cc(OC)c1OC` gave an IC50 in assay [2] of 16 nM. This IC50 lies about 130-fold lower than the previous one.

`COc1cc([C@@H]2c3cc4c(cc3C[C@@H](C)[C@@H]2C)OCO4)cc(OC)c1OC` returned an IC50 in assay [2] of 823 nM.

On to `COc1cc([C@@H]2c3cc4c(cc3C[C@H]3COC(=O)[C@@H]32)OCO4)cc(OC)c1OC` [DESOXYPODOPHYLLOTOXIN], for which, in [2], half-maximal inhibition (IC50) required 18 nM.

On to `COc1cc(C(c2ccc(O)c(OC)c2)[C@@H](C)[C@H](C)CO)ccc1O`, for which the IC50 in [2] is 6360 nM.

As to `COc1cc([C@@H]2c3cc4c(cc3C[C@@H](C)[C@@H]2C(=O)O)OCO4)cc2c1OCO2`, in assay [2], the IC50 is 1630 nM.

The molecule `COc1cc([C@@H]2c3cc4c(c(OC)c3C[C@H]3COC(=O)[C@@H]32)OCO4)cc2c1OCO2` gave an IC50 in [2] of 47 nM.
